Converted amounts (≈) assume the structure as drawn.
Tests used:
Candida albicans [1] = assay: Antifungal activity against Candida albicans ATCC 90028 after 48 to 96 hrs by broth microdilution method; format: functional
How it was run: (§1)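 Broth microdilution followed NCCLS with slight modification, giving MIC. Compounds were dissolved in DMSO as a 12.8 mg/mL stock and diluted in RPMI-1640, with final solvent below 1%. Yeasts were kept on modified Sabouraud dextrose agar or potato dextrose agar slants, and filamentous fungi on potato dextrose agar.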

Candida parapsilosis = assay: Antifungal activity against Candida parapsilosis ATCC 22019 after 48 to 96 hrs by broth microdilution method; format: functional; conditions: Lodderomyces parapsilosis; how it was run: as §1
Nakaseomyces glabratus = assay: Antifungal activity against Candida glabrata ATCC 90030 after 48 to 96 hrs by broth microdilution method; format: functional; how it was run: as §1
Pichia kudriavzevii = assay: Antifungal activity against Candida krusei ATCC 6258 after 48 to 96 hrs by broth microdilution method; format: functional; how it was run: as §1
Cryptococcus neoformans = assay: Antifungal activity against Cryptococcus neoformans ATCC 90112 after 48 to 96 hrs by broth microdilution method; format: functional
How it was run: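 Broth microdilution followed NCCLS with slight modification, giving MIC. Yeasts were kept on modified Sabouraud dextrose agar or potato dextrose agar slants, and filamentous fungi on potato dextrose agar.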

Aspergillus fumigatus [2] = assay: Antifungal activity against Aspergillus fumigatus IFM 41374 after 48 to 96 hrs by broth microdilution method; format: functional; how it was run: as §1
Aspergillus fumigatus [3] = assay: Antifungal activity against Aspergillus fumigatus IFM 41236 after 48 to 96 hrs by broth microdilution method; format: functional; how it was run: as §1
Aspergillus nidulans = assay: Antifungal activity against Aspergillus nidulans IFM 5396 after 48 to 96 hrs by broth microdilution method; format: functional; how it was run: as §1
Candida albicans [4] = assay: Antifungal activity against Candida albicans ATCC 90028 after 48 hrs by disk diffusion assay; format: functional
How it was run: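 Pure compounds were dissolved in MeOH at 10 mg/mL, about 0.4 mg absorbed per 8 mm paper disk, then air-dried. Plates of Yeast Morphology Agar were incubated 48 h at 30 °C, and the diameter of the inhibition zone was measured.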

Candida albicans [5] = assay: microbe, parasite or virus in culture; conditions: ATCC 90028, 48 h, read-out: IZ
Candida albicans [6] = assay: Antifungal activity against Candida albicans ATCC 90028 at 100 ug/mL after 48 hrs by disk diffusion assay; format: functional; conditions: ATCC 90028, 48 h, read-out: IZ
How it was run: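 The 8 mm paper disk was dipped in the solution and air-dried. C. albicans ATCC 90028, preincubated in YPD broth, was the inoculum on Yeast Morphology Agar, incubated 48 h at 30 °C. Read-out was the diameter of the inhibition zone.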

Row | SMILES | MIC (Candida albicans [1]) [µg/mL] | MIC (Candida parapsilosis) [µg/mL] | MIC (Nakaseomyces glabratus) [µg/mL] | MIC (Pichia kudriavzevii) [µg/mL] | MIC (Cryptococcus neoformans) [µg/mL] | MIC (Aspergillus fumigatus [2]) [µg/mL] | MIC (Aspergillus fumigatus [3]) [µg/mL] | MIC (Aspergillus nidulans) [µg/mL] | inhibition zone (IZ) (Candida albicans [4]) [mm] | zone of inhibition at 10 µg/mL (Candida albicans [5]) [mm] | zone of inhibition at 100 µg/mL (Candida albicans [6]) [mm]
1 | COc1cc(-c2coc3cc(O)cc(O)c3c2=O)ccc1O [3'-O-METHYLOROBOL] | > 128 | > 128 | > 128 | > 128 | > 128 | > 128 | > 128 | > 128 | – | – | –
2 | CC1Oc2cc3oc4c(O)c(O)ccc4c(=O)c3c(O)c2C1(C)C (stereo not drawn) [TOXYLOXANTHONE C] | > 128 | > 128 | 8 (≈ 24.4 µM) | > 128 | 8 (≈ 24.4 µM) | 8 (≈ 24.4 µM) | 8 (≈ 24.4 µM) | 8 (≈ 24.4 µM) | 9 | – | –
3 | C=CC(C)(C)c1c(O)cc2oc3c(O)c(O)ccc3c(=O)c2c1O [CUDRAXANTHONE S] | 16 (≈ 48.7 µM) | > 128 | 4 (≈ 12.2 µM) | > 128 | 2 (≈ 6.09 µM) | 4 (≈ 12.2 µM) | 4 (≈ 12.2 µM) | 4 (≈ 12.2 µM) | 9 | – | –
4 | CC(C)=CCc1c(O)cc2oc3ccc(O)cc3c(=O)c2c1O | > 128 | > 128 | > 128 | > 128 | 128 (≈ 410 µM) | > 128 | > 128 | > 128 | 9 | – | –
5 | Clc1ccc(COC(Cn2ccnc2)c2ccc(Cl)cc2Cl)c(Cl)c1 (stereo not drawn) [MICONAZOLE] | 1 (≈ 2.4 µM) | 0.5 (≈ 1.2 µM) | 0.5 (≈ 1.2 µM) | 1 (≈ 2.4 µM) | 0.064 (≈ 0.154 µM) | 0.5 (≈ 1.2 µM) | 0.5 (≈ 1.2 µM) | 0.25 (≈ 0.601 µM) | 14 | 15 | –
6 | C[C@@H]1[C@H](O)[C@@H](C)/C=C/C=C/C=C/C=C/C=C/C=C/C=C/[C@H](O[C@@H]2O[C@H](C)[C@@H](O)[C@H](N)[C@@H]2O)C[C@@H]2O[C@](O)(C[C@@H](O)C[C@@H](O)[C@H](O)CC[C@@H](O)C[C@@H](O)CC(=O)O[C@H]1C)C[C@H](O)[C@H]2C(=O)O [AMPHOTERICIN B] | 2 (≈ 2.16 µM) | 2 (≈ 2.16 µM) | 1 (≈ 1.08 µM) | 2 (≈ 2.16 µM) | – | 1 (≈ 1.08 µM) | 1 (≈ 1.08 µM) | 2 (≈ 2.16 µM) | 22 | – | 18

The next lines start with results.

Row | MIC (Candida albicans [1]) [µg/mL] | MIC (Candida parapsilosis) [µg/mL] | MIC (Nakaseomyces glabratus) [µg/mL] | MIC (Pichia kudriavzevii) [µg/mL] | MIC (Cryptococcus neoformans) [µg/mL] | MIC (Aspergillus fumigatus [2]) [µg/mL] | MIC (Aspergillus fumigatus [3]) [µg/mL] | MIC (Aspergillus nidulans) [µg/mL] | SMILES | inhibition zone (IZ) (Candida albicans [4]) [mm] | zone of inhibition at 10 µg/mL (Candida albicans [5]) [mm] | zone of inhibition at 100 µg/mL (Candida albicans [6]) [mm]
7 | 64 (≈ 168 µM) | > 128 | > 128 | 64 (≈ 168 µM) | 16 (≈ 42.1 µM) | 16 (≈ 42.1 µM) | 8 (≈ 21 µM) | 32 (≈ 84.1 µM) | CC(C)=CCc1c(O)cccc1C(=O)c1c(O)cc(O)c2c1OC(C)(C)C=C2 [CUDRAPHENONE C] | 10 | – | –
8 | 16 (≈ 47.3 µM) | > 128 | > 128 | > 128 | 4 (≈ 11.8 µM) | 4 (≈ 11.8 µM) | 2 (≈ 5.91 µM) | 2 (≈ 5.91 µM) | CC(C)=CCc1c(O)cc2occ(-c3ccc(O)cc3)c(=O)c2c1O [WIGHTEONE] | 11 | – | –
9 | 64 (≈ 188 µM) | > 128 | > 128 | 64 (≈ 188 µM) | 64 (≈ 188 µM) | > 128 | 16 (≈ 47 µM) | 128 (≈ 376 µM) | CC(C)=CCc1c(O)cc(O)c2c1OC(c1ccc(O)cc1)CC2=O (stereo not drawn) [SOPHORAFLAVANONE B] | – | – | –
10 | 64 (≈ 180 µM) | 128 (≈ 359 µM) | 128 (≈ 359 µM) | 64 (≈ 180 µM) | 32 (≈ 89.8 µM) | 64 (≈ 180 µM) | 64 (≈ 180 µM) | 64 (≈ 180 µM) | CC(C)=CCc1c(O)cc2c(c1O)C(=O)CC(c1ccc(O)cc1O)O2 (stereo not drawn) [CUDRAFLAVANONE B] | 9 | – | –
11 | > 128 | > 128 | > 128 | > 128 | > 128 | 32 (≈ 97.5 µM) | 16 (≈ 48.7 µM) | 16 (≈ 48.7 µM) | COc1cc(O)c(C(=O)c2cccc(O)c2CC=C(C)C)c(O)c1 [CUDRANONE] | 9 | – | –
12 | 16 (≈ 41.8 µM) | 64 (≈ 167 µM) | 32 (≈ 83.7 µM) | 8 (≈ 20.9 µM) | 2 (≈ 5.23 µM) | 8 (≈ 20.9 µM) | 4 (≈ 10.5 µM) | 16 (≈ 41.8 µM) | CC(C)=CCc1c(O)cccc1C(=O)c1c(O)cc(O)c(CC=C(C)C)c1O [CUDRAPHENONE D] | 11 | – | –
13 | 16 (≈ 43.7 µM) | > 128 | 16 (≈ 43.7 µM) | 16 (≈ 43.7 µM) | 4 (≈ 10.9 µM) | 8 (≈ 21.8 µM) | 4 (≈ 10.9 µM) | 8 (≈ 21.8 µM) | CC(C)=CCc1cc(C(=O)c2cccc(O)c2CC=C(C)C)c(O)cc1O [CUDRAPHENONE B] | – | – | –
14 | > 128 | > 128 | > 128 | > 128 | 32 (≈ 103 µM) | > 128 | > 128 | > 128 | CC1(C)C=Cc2c(cc3oc4c(O)cccc4c(=O)c3c2O)O1 | – | – | –
